Measured values: ChEMBL document CHEMBL1146219, “Synthesis and evaluation of novel radioiodinated benzamides for malignant melanoma” (J Med Chem, 2007)

Tests used:
Details in all cases: in vivo
Kidney [1] = assay: Biodistribution in kidney of B16F0 tumor bearing C57BL/6J mouse at 0.37-0.74 MBq, iv after 1 hr; format: ADME, organism-based
How it was run: (§1)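 Female C57BL/6J mice (15-18 g) were given B16F0 cells subcutaneously in the left flank (0.1 mL of 3 × 10⁶ viable cells/mL in Ca²⁺/Mg²⁺-free PBS) at 6-7 weeks and used after ten days. [¹²³I]benzamide (0.37-0.74 MBq, 100 µL, saline) was injected via the tail vein. Groups of n = 5 were killed by CO₂ and cervical dislocation. Organs were weighed and γ-counted, and the carcass was counted too.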

[2] = Biodistribution in melanoma of B16F0 tumor bearing C57BL/6J mouse at 0.37-0.74 MBq, iv after 1 hr; format: ADME, organism-based, B16-F0; how it was run: as §1
Blood [3] = assay: Biodistribution in blood of B16F0 tumor bearing C57BL/6J mouse at 0.37-0.74 MBq, iv after 24 hrs; format: ADME, organism-based; how it was run: as §1
Liver [4] = assay: Biodistribution in liver of B16F0 tumor bearing C57BL/6J mouse at 0.37-0.74 MBq, iv after 6 hrs; format: ADME, organism-based; how it was run: as §1
Heart [5] = assay: Biodistribution in heart of B16F0 tumor bearing C57BL/6J mouse at 0.37-0.74 MBq, iv after 6 hrs; format: ADME, organism-based; how it was run: as §1
Blood [6] = assay: Biodistribution in blood of B16F0 tumor bearing C57BL/6J mouse at 0.37-0.74 MBq, iv after 1 hr; format: ADME, organism-based; how it was run: as §1
Brain [7] = assay: Biodistribution in brain of B16F0 tumor bearing C57BL/6J mouse at 0.37-0.74 MBq, iv after 6 hrs; format: ADME, organism-based; how it was run: as §1
Lung [8] = assay: Biodistribution in lung of B16F0 tumor bearing C57BL/6J mouse at 0.37-0.74 MBq, iv after 24 hrs; format: ADME, organism-based; how it was run: as §1
Kidney [9] = assay: Biodistribution in kidney of B16F0 tumor bearing C57BL/6J mouse at 0.37-0.74 MBq, iv after 6 hrs; format: ADME, organism-based; how it was run: as §1
Liver [10] = assay: Biodistribution in liver of B16F0 tumor bearing C57BL/6J mouse at 0.37-0.74 MBq, iv after 24 hrs; format: ADME, organism-based; how it was run: as §1
[11] = Biodistribution in melanoma of B16F0 tumor bearing C57BL/6J mouse at 0.37-0.74 MBq, iv after 24 hrs; format: ADME, organism-based, B16-F0; how it was run: as §1
Lung [12] = assay: Biodistribution in lung of B16F0 tumor bearing C57BL/6J mouse at 0.37-0.74 MBq, iv after 1 hr; format: ADME, organism-based; how it was run: as §1
Heart [13] = assay: Biodistribution in heart of B16F0 tumor bearing C57BL/6J mouse at 0.37-0.74 MBq, iv after 24 hrs; format: ADME, organism-based; how it was run: as §1
Heart [14] = assay: Biodistribution in heart of B16F0 tumor bearing C57BL/6J mouse at 0.37-0.74 MBq, iv after 1 hr; format: ADME, organism-based; how it was run: as §1
[15] = Biodistribution in melanoma of B16F0 tumor bearing C57BL/6J mouse at 0.37-0.74 MBq, iv after 6 hrs; format: ADME, organism-based, B16-F0
How it was run: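 Female C57BL/6J mice (15-18 g) carrying s.c. B16F0 flank tumors (0.1 mL of 3 × 10⁶ viable cells per mL in Ca²⁺/Mg²⁺-free PBS, inoculated at 6-7 weeks, used 10 days later). [¹²³I]tracer 0.37-0.74 MBq in saline, 100 µL, tail-vein i.v. Groups of n = 5 killed at 1-72 h. Organs weighed and γ-counted, carcass activity also counted, values as %ID/g.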

Liver [16] = assay: Biodistribution in liver of B16F0 tumor bearing C57BL/6J mouse at 0.37-0.74 MBq, iv after 1 hr; format: ADME, organism-based; how it was run: as §1
Brain [17] = assay: Biodistribution in brain of B16F0 tumor bearing C57BL/6J mouse at 0.37-0.74 MBq, iv after 24 hrs; format: ADME, organism-based; how it was run: as §1
Kidney [18] = assay: Biodistribution in kidney of B16F0 tumor bearing C57BL/6J mouse at 0.37-0.74 MBq, iv after 24 hrs; format: ADME, organism-based; how it was run: as §1
Blood [19] = assay: Biodistribution in blood of B16F0 tumor bearing C57BL/6J mouse at 0.37-0.74 MBq, iv after 6 hrs; format: ADME, organism-based; how it was run: as §1
Brain [20] = assay: Biodistribution in brain of B16F0 tumor bearing C57BL/6J mouse at 0.37-0.74 MBq, iv after 1 hr; format: ADME, organism-based; how it was run: as §1
Lung [21] = assay: Biodistribution in lung of B16F0 tumor bearing C57BL/6J mouse at 0.37-0.74 MBq, iv after 6 hrs; format: ADME, organism-based; how it was run: as §1

Structure (SMILES)	Drug uptake (Kidney [1])	Drug uptake [2]	Drug uptake (Blood [3])	Drug uptake (Liver [4])	Drug uptake (Heart [5])	Drug uptake (Blood [6])	Drug uptake (Brain [7])	Drug uptake (Lung [8])	Drug uptake (Kidney [9])	Drug uptake (Liver [10])	Drug uptake [11]	Drug uptake (Lung [12])	Drug uptake (Heart [13])	Drug uptake (Heart [14])	Drug uptake [15]	Drug uptake (Liver [16])	Drug uptake (Kidney [18])	Drug uptake (Blood [19])	Drug uptake (Brain [20])	Drug uptake (Lung [21])	further results
CCCN(CCC)CCCCNC(=O)c1cc([123I])c(NC(C)=O)cc1OC	14.1 % ID/g	8 % ID/g	0.15 % ID/g	1.8 % ID/g	0.49 % ID/g	1.7 % ID/g	0.05 % ID/g	0.14 % ID/g	1 % ID/g	0.64 % ID/g	5.1 % ID/g	1.7 % ID/g	0.14 % ID/g	0.93 % ID/g	6.8 % ID/g	7.3 % ID/g	0.18 % ID/g	1.1 % ID/g	0.07 % ID/g	0.8 % ID/g	Drug uptake (Brain [17]): 0.01 % ID/g
O=C(NCCCCN1CC2CCC1C2)c1ccc([123I])cc1 (centres undefined)	15.2 % ID/g	3.8 % ID/g	0.03 % ID/g	27 % ID/g	0.44 % ID/g	0.48 % ID/g	0.06 % ID/g	0.4 % ID/g	4.9 % ID/g	3.5 % ID/g	3.4 % ID/g	6.9 % ID/g	0.13 % ID/g	1.05 % ID/g	3.5 % ID/g	43.2 % ID/g	0.59 % ID/g	0.24 % ID/g	0.1 % ID/g	2.1 % ID/g	Drug uptake (Brain [17]): 0.01 % ID/g
COc1cc(NC(C)=O)c([123I])cc1C(=O)NCCCCN1CC2CCC1C2 (centres undefined)	3.7 % ID/g	3.4 % ID/g	0.02 % ID/g	0.8 % ID/g	0.3 % ID/g	1.92 % ID/g	0.03 % ID/g	0.04 % ID/g	0.67 % ID/g	0.19 % ID/g	1.4 % ID/g	2.6 % ID/g	0.03 % ID/g	0.94 % ID/g	2.8 % ID/g	7.1 % ID/g	0.03 % ID/g	0.78 % ID/g	0.08 % ID/g	0.68 % ID/g	–
CCN(CC)CCNC(=O)c1cc([123I])c(NS(=O)(=O)c2ccc(C)cc2)cc1OC	1.2 % ID/g	4.2 % ID/g	0.05 % ID/g	1.5 % ID/g	0.11 % ID/g	0.74 % ID/g	–	0.05 % ID/g	0.36 % ID/g	0.21 % ID/g	1.4 % ID/g	0.62 % ID/g	0.03 % ID/g	0.28 % ID/g	2.6 % ID/g	3.8 % ID/g	0.06 % ID/g	0.33 % ID/g	0.03 % ID/g	0.22 % ID/g	–
CCN(CC)CCNC(=O)c1ccccc1[123I]	6.8 % ID/g	7.1 % ID/g	0.06 % ID/g	0.73 % ID/g	0.4 % ID/g	1.9 % ID/g	0.11 % ID/g	0.09 % ID/g	0.76 % ID/g	0.1 % ID/g	3 % ID/g	4.5 % ID/g	0.07 % ID/g	2 % ID/g	8.8 % ID/g	6.8 % ID/g	0.06 % ID/g	1.2 % ID/g	1.3 % ID/g	0.82 % ID/g	Drug uptake (Brain [17]): 0.01 % ID/g
CCN(CC)CCNC(=O)c1cc([123I])c(NS(C)(=O)=O)cc1OC	1.3 % ID/g	5.4 % ID/g	0.01 % ID/g	1.2 % ID/g	0.19 % ID/g	0.77 % ID/g	0.02 % ID/g	0.03 % ID/g	0.49 % ID/g	0.28 % ID/g	1.7 % ID/g	0.67 % ID/g	0.04 % ID/g	0.42 % ID/g	3.6 % ID/g	2.3 % ID/g	0.06 % ID/g	0.49 % ID/g	0.05 % ID/g	0.38 % ID/g	–
CCCN(CCC)CCCCNC(=O)c1ccc([123I])cc1	8.6 % ID/g	6.2 % ID/g	0.08 % ID/g	33 % ID/g	0.81 % ID/g	0.52 % ID/g	0.17 % ID/g	0.39 % ID/g	5.4 % ID/g	2.9 % ID/g	6.9 % ID/g	8.2 % ID/g	0.12 % ID/g	1.9 % ID/g	7.5 % ID/g	49.1 % ID/g	0.52 % ID/g	0.35 % ID/g	0.5 % ID/g	3.9 % ID/g	Drug uptake (Brain [17]): 0.04 % ID/g
CCCCNCCCCNC(=O)c1cc([123I])c(NC(C)=O)cc1OC	3.26 % ID/g	3.4 % ID/g	0.05 % ID/g	1.3 % ID/g	0.28 % ID/g	0.84 % ID/g	0.02 % ID/g	0.04 % ID/g	0.46 % ID/g	0.45 % ID/g	2.2 % ID/g	2 % ID/g	0.06 % ID/g	0.64 % ID/g	3.4 % ID/g	6 % ID/g	0.05 % ID/g	0.47 % ID/g	0.04 % ID/g	0.45 % ID/g	–
O=C(NC1CCN(CCO)CC1)c1ccc([123I])cc1	10.6 % ID/g	5.9 % ID/g	0.04 % ID/g	9.2 % ID/g	0.93 % ID/g	1 % ID/g	0.46 % ID/g	1.44 % ID/g	3.2 % ID/g	5.4 % ID/g	9.2 % ID/g	17.8 % ID/g	0.49 % ID/g	3.1 % ID/g	11.7 % ID/g	17.1 % ID/g	1.2 % ID/g	0.21 % ID/g	1 % ID/g	4.7 % ID/g	Drug uptake (Brain [17]): 0.15 % ID/g
